Published values of several laboratories.
Each line is one published result; the experiments were not run side by side. Converted amounts (≈) assume the structure as drawn.

With `Nc1nn2c(-c3ccc(Cl)cc3Cl)cc(-c3ccc(OCc4ccccc4)cc3)nc2c1N=Nc1ccc(F)cc1` the MBC was 62.5 µg/mL (≈ 107 µM) (Enterobacter cloacae; microbial killing; ATCC23355).
With `O=C(NCc1cn(Cc2ccc(Br)cc2)nn1)Nc1ccc(Cl)cc1` the viability was 91.5% (NCI-H1299; cell growth or viability, CCK-8; 50 µM, 72 h).
`COc1ccc(NC(=O)Nc2ccc(-c3cn(Cc4ccc(C)cc4)nn3)cc2)cc1` has a viability of 104% (NCI-H1299; cell growth or viability, CCK-8; 50 µM, 72 h).
For `O=C(Nc1ccc(-c2cn(Cc3ccc(Cl)cc3)nn2)cc1)Nc1ccccc1Br`, the viability was 109% (NCI-H1299; cell growth or viability, CCK-8; 50 µM, 72 h).
`COc1ccc(NC(=O)Nc2ccc(-c3cn(Cc4ccc(Cl)cc4)nn3)cc2)cc1` gave a viability of 97.9% (NCI-H1299; cell growth or viability, CCK-8; 50 µM, 72 h).
For `CN(C)CCNC(=O)c1ccc(-c2nc3ccc4[nH]ncc4c3c3c2CCCC3)c(F)c1`, the GI50 was 1280 nM (22Rv1; cell growth or viability; 72 h).
`COc1ccc(N=Nc2c(N)nn3c(-c4ccc(Cl)cc4Cl)cc(-c4ccc(OCc5ccccc5)cc4)nc23)cc1` gave an MBC of 250 µg/mL (≈ 420 µM) (Enterobacter cloacae; microbial killing; ATCC23355).
The viability of `COc1ccc(NC(=O)Nc2ccc(-c3cn(Cc4ccc(Br)cc4)nn3)cc2)cc1` is reported as 106% (NCI-H1299; cell growth or viability, CCK-8; 50 µM, 72 h).
For `O=C(Nc1cccc(-c2cn(Cc3ccc(Cl)cc3)nn2)c1)Nc1ccccc1Br`, the viability was 130% (NCI-H1299; cell growth or viability, CCK-8; 50 µM, 72 h).
`COc1ccc(N=Nc2c(N)nn3c(-c4ccc(C)cc4)cc(-c4ccc(OCc5ccccc5)cc4)nc23)cc1` gave an MBC of 125 µg/mL (≈ 231 µM) (Enterobacter cloacae; microbial killing; ATCC23355).
With `COc1ccc(NC(=O)Nc2cccc(-c3cn(Cc4ccc(Br)cc4)nn3)c2)cc1` the viability was 151% (NCI-H1299; cell growth or viability, CCK-8; 50 µM, 72 h).
For `O=C(NCc1cn(Cc2ccc(Br)cc2)nn1)Nc1ccccc1Br`, the viability was 89.2% (NCI-H1299; cell growth or viability, CCK-8; 50 µM, 72 h).
For `Cc1ccc2[nH]nc(-c3nnc(Nc4ccc(O)cc4)s3)c2c1`, the MIC was 62.8 µg/mL (≈ 194 µM) (Serratia marcescens; microbial growth; ATCC8100).
With `COc1ccc(NC(=O)Nc2ccc(-c3cn(Cc4cccc(Cl)c4)nn3)cc2)cc1` the viability was 93.7% (NCI-H1299; cell growth or viability, CCK-8; 50 µM, 72 h).
With `Cc1n[nH]c2ccc3nc(-c4ccc(C(=O)NCCN(C)C)cc4)c4c(c3c12)CCCC4` the GI50 was 1780 nM (22Rv1; cell growth or viability; 72 h).
The MIC of `Cc1ccc2[nH]nc(-c3nnc(Nc4ccc(C(F)(F)F)cc4)s3)c2c1` is reported as 62.8 µg/mL (≈ 167 µM) (Serratia marcescens; microbial growth; ATCC8100).
The MBC of `COc1ccc(N=Nc2c(N)nn3c(-c4ccco4)cc(-c4ccc(OCc5ccccc5)cc4)nc23)cc1` is reported as 62.5 µg/mL (≈ 121 µM) (Enterobacter cloacae; microbial killing; ATCC23355).
With `Cc1ccc2[nH]nc(-c3nnc(Nc4ccc(Br)cc4)s3)c2c1` the MIC was 257 µg/mL (≈ 664 µM) (Serratia marcescens; microbial growth; ATCC8100).
For `O=C(NCc1cn(Cc2ccc(Cl)cc2)nn1)Nc1ccccc1Br`, the viability was 90.7% (NCI-H1299; cell growth or viability, CCK-8; 50 µM, 72 h).
